Here are results for one molecule from ChEMBL document CHEMBL4038269, “Design, synthesis and evaluation of novel feruloyl-donepezil hybrids as potential multitarget drugs for the treatment of Alzheimer's disease” (Eur J Med Chem, 2017).

The target in one data set is Cholinesterase (Equus caballus, UniProt P81908). As to the kind of experiment: Inhibition of equine serum BuChE using butyrylthiocholine iodide as substrate pretreated for 10 mins followed by substrate addition measured at 12 secs interval for 5 mins by Ellman's method. The procedure, abridged:
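Ellman assay in 0.1 M sodium phosphate pH 7.4, enzyme 0.5 U/mL, DTNB 10 mM; concentration series preincubated 10 min before butyrylthiocholine iodide ([…]); A412 over 5 min at 12 s intervals. IC50 from fitted concentration-response curves, geometric mean of independent experiments, each in triplicate; DMSO ≤0.2% final.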
On the technique in general: Ellman's reagent forms a yellow product with free thiols.

Data set [1] in a line: Metal chelating activity assessed as absorption maximum for compound-Zn2+ complex formation at 75 uM after 30 mins by UV-Vis spectrophotometric method. The class given is functional. The procedure, abridged:
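UV-Vis spectra in ethanol of compound at 75 µM alone or after 30 min incubation with CuSO4, FeSO4, FeCl3 or ZnCl2 (150 µM). Absorption maxima recorded.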

The subject of data set [2] is SH-SY5Y. As to the kind of experiment: Antioxidant activity in human SH-SY5Y cells assessed as increase in GSH level at 20 uM after 24 hrs by MCB probe based assay relative to control. The class given is functional. The essentials: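 SH-SY5Y cells (DMEM, 10% FBS, 37 °C, 5% CO2) seeded at 2 x 10^4 cells/well and grown 24 h. Treated with 20 µM compound for 3-24 h. Then 50 µM monochlorobimane in PBS for 30 min at 37 °C. GSH fluorescence read at ex 360/em 465 nm, as % of control cells. Mean ± SD of three independent experiments.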

Data set [3] relates to Mus musculus. The experiment in a line: Anti-inflammatory activity in Swiss mouse model of LPS-induced peritonitis assessed as inhibition of leukocyte migration at 100 umol/kg, po pretreated for 30 mins followed by LPS challenge measured after 4 hrs by Neubauer chamber method. The class given is functional, organism-based. The essentials: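 Adult male Swiss mice (22-28 g), n=8 per group, dosed orally with 100 µmol/kg or vehicle (saline + DMSO 2%). 30 min later E. coli 026:B6 LPS, 100 µg/kg i.p. in sterile saline. Killed at 4 h by halothane overdose. Peritoneum lavaged with 10 ml PBS containing 0.5% sodium citrate. Total leukocytes counted in a Neubauer chamber, expressed as cells per cavity, mean ± SEM.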

Data set [4] has as its system SH-SY5Y. As to the kind of experiment: Antioxidant activity in human SH-SY5Y cells assessed as reduction in H2O2-induced reactive oxygen species formation at 20 uM pretreated for 24 hrs followed by H2O2 addition measured after 30 mins DCFH-DA probe based fluorescence assay. The class given is functional, cell-based. The essentials: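 SH-SY5Y cells treated 24 h with compound (20 µM in figure), then exposed to 100 µM H2O2 for 30 min. Intracellular ROS read with DCFH-DA probe (10 µg/mL, 30 min preload) at ex 485/em 535 nm. Expressed as % of control cells; mean ± SD, three independent experiments.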

Data set [5] has as its system Mus musculus. As to the kind of experiment: Neurotoxicity in Swiss mouse assessed as induction of motor impairment at 100 umol/kg, po measured after 1 hr by open filed test. The class given is toxicity, organism-based. The note with it: in vivo. The essentials:
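Male Swiss mice (n=8) given vehicle or compound orally 1 h before open-field test. Crossings of the central four and peripheral 12 squares counted separately.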

Data set [6] deals with Mus musculus. The experiment in a line: In vivo inhibition of 5-LOX activity in carrageenan-induced Swiss mouse serum at 100 umol/kg, po pretreated for 1 hr followed by carrageenan challenge after 3 hrs by ELISA relative to control. Type of data set: functional. The procedure, abridged:
(§1)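 Male Swiss mice given oral drug (100 µmol/kg) or vehicle 1 h before intraplantar carrageenan (legend: 400 µg/paw). At 3 h, animals anaesthetised with chloral hydrate and cardiac blood taken. Serum separated (1500 rpm, 20 min) and frozen at -70 °C. COX-1, COX-2 and 5-LOX measured by specific sandwich ELISA at 450 nm. Expressed as % enzymatic activity, mean ± SEM, n=8.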
On the technique in general: ELISA stands for enzyme-linked immunosorbent assay.

Data set [7] relates to SH-SY5Y. The experiment in a line: Neuroprotective activity in human SH-SY5Y cells assessed as reduction in amyloid beta (1 to 42)-induced late neuronal death at 20 uM after 24 hrs by propidium iodide staining based fluorescence microscopic method. Type of data set: functional, cell-based. The essentials:
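SH-SY5Y cells at 5×10^3 cells/well, grown 24 h, then compound (20 µM) with Aβ1-42 oligomers for 24 h at 37 °C; oligomers 10 µM in methods, 20 µM in legend. Stained with propidium iodide (25 µg/mL in PBS) for 10 min. Four random fields of 50–100 cells scored by fluorescence microscopy; dead cells % = PI-positive/total × 100.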

In data set [8] the test system is Mus musculus. The experiment in a line: Antiinflammatory activity in formalin-induced nociception Swiss mouse model assessed as reduction in time spent licking formalin injected hind paw during neurogenic phase at 100 umol/kg, po pretreated for 1 hr followed by formalin challenge measured up to 5 mins. The class given is functional, organism-based. The procedure, abridged:
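Male Swiss mice (22-28 g), n=8 per group, given oral vehicle (saline + DMSO 2%) or 100 µmol/kg 1 h before formalin (5% in 0.9% saline, 20 µl) into the right hind paw sub-plantar region. Morphine 39 µmol/kg i.p. was given 30 min before. Paw-licking time recorded at 0–5 min (neurogenic phase) and 20–30 min (inflammatory phase).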

The subject of data set [9] is Mus musculus. The experiment in a line: Antinociceptive activity in carrageenan-induced Swiss mouse model of mechanical hyperalgesia at 100 umol/kg, po pretreated for 1 hr followed by carrageenan challenge measured at 3 hrs to 7 hrs post dose by Von Frey filament assay. The class given is functional, organism-based. The procedure, abridged:
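Male Swiss mice (n=8) dosed orally with 100 µmol/kg or vehicle 1 h before intraplantar carrageenan (100 µg/paw). Mechanical threshold measured by up-and-down Von Frey method after 60 min acclimation on a wire screen. Started at 0.4 g filament, ≥6 trials at 10 s intervals, about 4 s per application. Reported as mean threshold in grams ± SEM.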

Data set [10] in a line: Antioxidant activity assessed as DPPH radical scavenging activity measured after 30 mins. The class given is functional. The essentials:
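DPPH scavenging: compound at 12.5, 25, 50 and 100 µM in ethanol (4 mL) mixed with 1 mL of 0.5 mM DPPH in ethanol. Shaken 30 min at room temperature, absorbance read at 517 nm. % inhibition = (A control − A sample)/A control × 100. Run in triplicate; EC50 obtained by linear regression of mean values.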
(The DPPH test is a chemical assay of radical scavenging.)

The subject of data set [11] is Mus musculus. The experiment in a line: In vivo inhibition of COX-2 activity in carrageenan-induced Swiss mouse serum at 100 umol/kg, po pretreated for 1 hr followed by carrageenan challenge after 3 hrs by ELISA relative to control. The class given is functional. The procedure, abridged: as §1
In another data set the target is Acetylcholinesterase (Electrophorus electricus, UniProt O42275). As to the kind of experiment: Inhibition of Electrophorus electricus AChE using acetylthiocholine iodide as substrate pretreated for 10 mins followed by substrate addition measured at 12 secs interval for 5 mins by Ellman's method.
Sequence of Acetylcholinesterase (O42275 whole entry): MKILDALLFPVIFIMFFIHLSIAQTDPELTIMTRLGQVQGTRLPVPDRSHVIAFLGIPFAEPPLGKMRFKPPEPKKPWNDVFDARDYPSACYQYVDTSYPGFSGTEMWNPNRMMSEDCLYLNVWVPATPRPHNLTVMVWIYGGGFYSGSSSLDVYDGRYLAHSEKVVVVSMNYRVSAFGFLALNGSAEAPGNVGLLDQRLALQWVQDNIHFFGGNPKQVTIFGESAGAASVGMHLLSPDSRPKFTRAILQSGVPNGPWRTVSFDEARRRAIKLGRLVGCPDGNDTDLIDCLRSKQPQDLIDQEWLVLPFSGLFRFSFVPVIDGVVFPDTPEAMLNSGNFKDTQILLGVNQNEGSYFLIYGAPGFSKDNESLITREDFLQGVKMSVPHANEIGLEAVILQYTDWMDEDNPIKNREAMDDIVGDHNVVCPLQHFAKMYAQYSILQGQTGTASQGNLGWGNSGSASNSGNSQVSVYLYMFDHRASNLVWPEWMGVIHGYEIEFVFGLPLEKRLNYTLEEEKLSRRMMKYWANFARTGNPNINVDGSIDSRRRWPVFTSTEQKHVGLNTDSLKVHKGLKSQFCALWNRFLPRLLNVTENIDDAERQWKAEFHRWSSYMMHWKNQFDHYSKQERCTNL

SMILES strings stand for the structures. Activity calls are given as the source filed them.

Sequence of Cholinesterase (P81908 whole entry): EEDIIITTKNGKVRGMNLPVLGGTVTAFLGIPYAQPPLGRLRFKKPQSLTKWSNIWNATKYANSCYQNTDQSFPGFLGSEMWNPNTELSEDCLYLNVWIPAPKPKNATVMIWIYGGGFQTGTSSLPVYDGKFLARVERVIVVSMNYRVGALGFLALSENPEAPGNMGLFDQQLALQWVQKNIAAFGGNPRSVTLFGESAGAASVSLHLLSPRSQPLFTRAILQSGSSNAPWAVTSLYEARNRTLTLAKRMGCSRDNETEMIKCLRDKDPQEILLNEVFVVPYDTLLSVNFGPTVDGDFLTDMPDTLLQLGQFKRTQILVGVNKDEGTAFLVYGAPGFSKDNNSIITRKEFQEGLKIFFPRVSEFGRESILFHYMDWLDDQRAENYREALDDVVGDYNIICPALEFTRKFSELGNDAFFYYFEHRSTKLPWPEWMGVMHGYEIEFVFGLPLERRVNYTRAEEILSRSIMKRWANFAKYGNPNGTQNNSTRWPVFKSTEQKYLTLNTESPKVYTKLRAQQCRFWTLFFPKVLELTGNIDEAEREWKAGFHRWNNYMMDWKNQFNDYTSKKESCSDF

As usually defined, the IC50 is the concentration needed to halve the response being measured. For orientation: inhibition in vivo means the percentage by which the read-out fell short of the control. Usually EC50 stands for the concentration needed to bring the measured effect to its halfway point. `COc1cc(/C=C/C(=O)OCC2CCN(Cc3ccccc3)CC2)ccc1O`: the IC50 at Cholinesterase was determined as 25 µM; at Acetylcholinesterase it was 0.46 µM. Also, the outcome in [1] was inactive. Besides, the “fold change (FC)” value in the data set on SH-SY5Y [2] was 1.4. In the data set on Mus musculus [3], the inhibition result was “Active”. In addition, the outcome in the data set with SH-SY5Y [4], in the data set with SH-SY5Y [7], in the data set with Mus musculus [8] and in the data set with Mus musculus [9] was Active. In the data set on Mus musculus [5], the Activity entry is on record as “Non-Toxic”. Also, the inhibition in vivo at 100 µmol/kg came to 30% with Mus musculus [6] and 27% with Mus musculus [11]. Also, the EC50 in data set [10] was 49.4 µM.
